The subject of assay [1] is Mus musculus. The assay can be described thus: Tested for its effect on spermatogenic index 3 days after single oral dose (90 mg/kg),. Type of assay: functional. The method in brief: (§1)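 CD-1 outbred Swiss albino male mice, 5 per dose, single gavage on day 0 at 10 mL/kg. Vehicle was 0.15 M acetate buffer pH 5, ethanol/Tween-20/water (3:7:90), or 1% Tween-20 in water. CO2 euthanasia 72 h later. Testes weighed and histologically scored (spermatogenic index 0–6). Values are % reduction versus the assay's vehicle control. Positive control was 30 mg/kg of the parent compound. Significance by Dunnett's one-tailed t-test, p < 0.05.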

In assay [2] the test system is Mus musculus. Put plainly: Tested for its effect on spermatogenic index 3 days after single oral dose (30 mg/kg),. Type of assay: functional. The method in brief: as §1
Assay [3] has as its system Mus musculus. Put plainly: tested for its effect on mouse testes weight 3 days after single oral dose (3 mg/kg). Type of assay: functional, Testis. In short, it runs like this: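 Male CD-1 (ICR)BR outbred Swiss albino mice, 5/dose, given one oral gavage dose (10 mL/kg) on day 0 in 0.15 M acetate buffer pH 5, ethanol/Tween-20/water (3:7:90), or 1% Tween-20 in water; vehicle and positive-control groups in each assay. Killed by CO2 72 h later; testes weighed. Expressed as % reduction versus vehicle control; Dunnett's one-tailed t-test.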

For assay [4], the system named is Mus musculus. The assay can be described thus: Effect on right testes weight after 1 hr of dosing was observed. Type of assay: functional, Testis. The method in brief: (§2)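 Male CD-1 outbred Swiss albino mice, single oral gavage in acetate buffer pH 5 (10 mL/kg), 3, 10 or 30 mg/kg, plus vehicle control. Killed on day 1, 3 or 14 after dosing (times are days, not hours). Testes removed, right and left weighed separately, sectioned for histology and scored on a 0–6 spermatogenic index. Body weight change recorded. Mean ± SEM, n = 5; p < 0.05 versus control.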

Assay [5] deals with Mus musculus. The assay can be described thus: Tested for its effect on mouse testes weight 3 days after single sub cutaneous dose (5 mg/kg). Type of assay: functional, Testis. The method in brief:
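CD-1 outbred Swiss albino male mice, 5 per dose, single subcutaneous injection on day 0 at 10 mL/kg in ethanol/Tween-20/water (3:7:90). Killed 72 h later. Testes weighed and scored for spermatogenic index (0–6). Results are % reduction versus vehicle control. Each assay included a 30 mg/kg positive control. Dunnett's one-tailed t-test, p < 0.05. Oral versus sc route compared by ANOVA.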

The subject of assay [6] is Mus musculus. Put plainly: tested for its effect on spermatogenic index 3 days after single oral dose (30 mg/kg). Type of assay: functional. In short, it runs like this:
(§3)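 Male CD-1 (ICR)BR outbred Swiss albino mice, 5/dose, single oral gavage dose (10 mL/kg) on day 0 in acetate buffer pH 5 or Tween-20-based vehicle; killed 72 h later. Testis cross-sections scored histologically on a 0–6 spermatogenic index (Sertoli only to >100 late spermatids/tubule). Reported as % reduction versus vehicle control; Dunnett's one-tailed t-test.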

Assay [7] concerns Mus musculus. Put plainly: Effect on right spermatogenic index single oral dose of 10 mg/kg was given and the change after 3 hr of dosing was observed. Type of assay: functional. The method in brief: as §2
The test system of assay [8] is Mus musculus. The assay can be described thus: Tested for its effect on spermatogenic index 3 days after single sub cutaneous dose (10 mg/kg). Type of assay: functional. In short, it runs like this:
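Single subcutaneous injection, 10 mL/kg, to male CD-1 mice (5 per dose) in ethanol/Tween-20/water (3:7:90, v/v/v) on day 0. Mice were killed at 72 h; testes were weighed and histology scored for spermatogenic index (0–6). Results are % reduction from the vehicle control, with a 30 mg/kg positive control group. Dunnett's one-tailed t-test.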

The subject of assay [9] is Mus musculus. The assay can be described thus: tested for its effect on spermatogenic index 3 days after single oral dose (1 mg/kg). Type of assay: functional. The method in brief: as §3
The subject of assay [10] is Mus musculus. The assay can be described thus: Tested for its effect on mouse testes weight 3 days after single oral dose (1 mg/kg). Type of assay: functional, Testis. In short, it runs like this: as §1
Assay [11] relates to Mus musculus. The assay can be described thus: Tested for its effect on spermatogenic index 3 days after single oral dose (10 mg/kg). Type of assay: functional. In short, it runs like this: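 Male CD-1 (ICR) mice, 7 weeks old on arrival, 5 per dose, single gavage of 10 mL/kg on day 0. Vehicle was 0.15 M acetate buffer pH 5, ethanol/Tween-20/water 3:7:90, or 1% Tween-20. Mice were killed with CO2 at 72 h and testes weighed and scored for spermatogenic index (0–6 scale). Results are % reduction versus the vehicle control. Dunnett's one-tailed t-test.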

Assay [12] relates to Mus musculus. The assay can be described thus: Effect on spermatogenic index single oral dose of 30 mg/kg was given and the change after 14 hr of dosing was observed. Type of assay: functional. The method in brief:
as §2

In assay [13] the test system is Mus musculus. Put plainly: Tested for its effect on testes weight 3 days after single oral dose (90 mg/kg). Type of assay: functional, Testis. In short, it runs like this:
as §1

In assay [14] the test system is Mus musculus. The assay can be described thus: Tested for its effect on testes weight 3 days after single oral dose (30 mg/kg). Type of assay: functional, Testis. The method in brief: as §1
Assay [15] deals with Mus musculus. The assay can be described thus: tested for its effect on testes weight 3 days after single sub cutaneous dose (10 mg/kg). Type of assay: functional, Testis. The method in brief: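 CD-1 male mice, 5/dose, injected subcutaneously once (10 mL/kg) on day 0 in ethanol/Tween-20/water (3:7:90); vehicle and positive controls included. Killed by CO2 after 72 h; testes weighed and sectioned, with histology scored as a 0–6 spermatogenic index. Both read-outs given as % reduction from control; Dunnett's one-tailed t-test.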

For assay [16], the system named is Mus musculus. The assay can be described thus: Tested for its effect on spermatogenic index 3 days after single oral dose (1 mg/kg),. Type of assay: functional. In short, it runs like this: as §1

The structures appear in SMILES notation. Several values for one entry are separate records, joined by “and”; a condition that tells them apart may be missing. Equal entries are not always repeated.

On to `CCN1CC[C@H]2[C@H](c3ccc(C)cc3)c3cc(C)ccc3[C@H]2C1.Cl`, for which the Reduction with Mus musculus [1] was 5%; in the assay with Mus musculus [2] it was 9%; with Mus musculus [3], 13%; in the assay on Mus musculus [5], 5%; in the assay with Mus musculus [6], 62%; in the assay on Mus musculus [8] it was 0% and 10%. Also, the Reduction with Mus musculus [9] was found to be 59%; in the assay on Mus musculus [10], 11%; in the assay with Mus musculus [11] it was 31%; in the assay on Mus musculus [13], 4%; in the assay with Mus musculus [14] it was 10%; in the assay with Mus musculus [15], 12%. Also, the Reduction with Mus musculus [16] is recorded as 7%. In addition, the “Change in body weight” value in the assay with Mus musculus [4] turned out to be 3.22 g. For the same compound, the figures for the Spermatogenic index with Mus musculus [7] and with Mus musculus [12] were 3.5 and 1.7, respectively.
